Assay results: ChEMBL document CHEMBL1269007, “Synthesis and biological evaluation of Apogossypolone derivatives as pan-active inhibitors of antiapoptotic B-cell lymphoma/leukemia-2 (Bcl-2) family proteins” (J Med Chem, 2010)
Several values for one entry are separate records, joined by “and”; a condition that tells them apart may be missing. Identical values can stand only once. Activity calls are given as the source filed them. The rule behind the calls is not given here.

Legend:
[1] = target: Apoptosis regulator Bcl-2 (Homo sapiens, UniProt P10415); experiment: Displacement of FITC-Bim BH3 peptide from Bcl-2 after 10 mins by fluorescence polarization assay
Sequence of Apoptosis regulator Bcl-2 (P10415 whole entry): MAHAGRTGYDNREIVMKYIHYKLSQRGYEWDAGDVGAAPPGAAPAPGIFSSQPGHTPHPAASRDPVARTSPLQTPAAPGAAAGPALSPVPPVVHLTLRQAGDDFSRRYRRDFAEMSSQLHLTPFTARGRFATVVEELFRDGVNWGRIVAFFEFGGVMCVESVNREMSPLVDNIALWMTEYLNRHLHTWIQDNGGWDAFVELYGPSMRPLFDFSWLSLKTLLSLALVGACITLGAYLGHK

[2] = target: T1, Bcl-2-like protein 1 (Homo sapiens, UniProt Q07817); experiment: Displacement of F-BakBH3 from Bcl-xL after 30 mins by fluorescence polarization assay
T1 sequence (Q07817 whole entry): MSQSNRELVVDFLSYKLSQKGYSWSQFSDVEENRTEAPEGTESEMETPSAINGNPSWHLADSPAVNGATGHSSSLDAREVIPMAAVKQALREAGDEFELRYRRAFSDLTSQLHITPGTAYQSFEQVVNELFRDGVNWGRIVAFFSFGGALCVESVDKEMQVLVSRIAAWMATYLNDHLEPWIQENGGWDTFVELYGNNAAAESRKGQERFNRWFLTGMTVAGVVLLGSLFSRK
Outline: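 GST-Bcl-XL ΔTM (100 nM) preincubated with varying compound concentrations in PBS pH 7.4 for 10 min at room temperature. FITC-labelled Bak BH3 peptide (2.5 μL of 100 nM stock) then added. Polarization read at 480/535 nm after 30 min at room temperature. Wild-type and mutant Bak BH3 peptides served as plate controls. IC50 from sigmoidal dose-response fit; mean of three independent experiments ± SE.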

[3] = target: T1, Bcl-2-like protein 1; experiment: Binding affinity Bcl-xL by isothermal titration calorimetry assay
[4] = target: Induced myeloid leukemia cell differentiation protein Mcl-1 (Homo sapiens, UniProt Q07820); experiment: Displacement of FITC-Bim BH3 peptide from Mcl-1 after 10 mins by fluorescence polarization assay
Sequence of Induced myeloid leukemia cell differentiation protein Mcl-1 (Q07820 whole entry): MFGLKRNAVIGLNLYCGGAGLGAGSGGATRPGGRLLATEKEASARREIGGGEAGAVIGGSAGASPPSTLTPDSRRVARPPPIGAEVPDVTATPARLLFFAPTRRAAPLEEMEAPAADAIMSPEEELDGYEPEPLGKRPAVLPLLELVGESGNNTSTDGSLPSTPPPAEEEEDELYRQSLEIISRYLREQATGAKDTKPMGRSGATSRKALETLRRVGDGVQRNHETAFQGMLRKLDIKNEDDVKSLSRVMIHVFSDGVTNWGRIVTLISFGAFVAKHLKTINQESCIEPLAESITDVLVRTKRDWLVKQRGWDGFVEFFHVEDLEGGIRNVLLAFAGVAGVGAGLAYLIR

[5] = test system: Mus musculus; experiment: Toxicity in human Bcl2 expressing B6 transgenic BALB/c mouse assessed as mortality at 30 umol/kg, ip administered as single dose after 24 hrs; type: organism-based; conditions: in vivo
Outline: (§1)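 Age- and sex-matched B6 Bcl2 transgenic mice (human BCL-2/IgH minigene on Balb/c background, no aggressive lymphoma yet) given a single i.p. injection of compound in 500 μL ethanol:Cremophor EL:saline 10:10:80. Controls received vehicle. Animals sacrificed at 24 h with Avertin; spleen removed and weighed.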

[6] = test system: Mus musculus; experiment: Toxicity in human Bcl2 expressing B6 transgenic BALB/c mouse assessed as mortality at 60 umol/kg, ip administered as single dose after 24 hrs; type: organism-based; conditions: in vivo
Outline: as §1

[7] = test system: Mus musculus; experiment: Reduction of spleen weight in human Bcl2 expressing B6 transgenic BALB/c mouse at 30 umol/kg, ip administered as single dose after 24 hrs; type: functional; parameters: scale not given: the % may be the effect or the level left
[8] = target: T1, Bcl-2-like protein 1; experiment: Binding affinity Bcl-xL at 200 uM by one-dimensional 1H nuclear magnetic resonance spectroscopy
[9] = Metabolic stability of the compound in rat plasma after 40 mins; type: ADME, cell-free; conditions: read-out: Stability
[10] = Metabolic stability of the compound in rat microsomes after 40 mins; type: ADME, Microsome; conditions: read-out: Stability
[11] = target: T2, Bcl-2-related protein A1 (Homo sapiens, UniProt Q16548); experiment: Displacement of F-BakBH3 from Bfl-1 after 30 mins by fluorescence polarization assay
T2 sequence (Q16548 whole entry): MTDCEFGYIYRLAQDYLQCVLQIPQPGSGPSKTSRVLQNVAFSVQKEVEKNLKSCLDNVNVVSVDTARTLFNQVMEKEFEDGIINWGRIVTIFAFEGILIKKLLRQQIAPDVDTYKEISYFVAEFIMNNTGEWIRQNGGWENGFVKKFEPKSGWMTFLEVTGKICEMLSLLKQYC

[12] = test system: Mus musculus; experiment: Toxicity in human PPC1 cells xenografted nude mouse assessed as mortality at 25 mg/kg, ip administered weekly 3 times; type: organism-based, PPC-1; parameters: dose 25 mg/kg, route intraperitoneal; conditions: in vivo
Outline: (§2)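 PPC-1 flank xenografts (5×10^6 cells s.c.) in female 6-week-old nude mice, size-matched at 200 mm³, 6 per group. Compound given i.p. three times in the first week in ethanol:Cremophor EL:saline 10:10:80 (500 μL); controls got saline. Survival and body weight monitored during week 1.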

[13] = test system: Mus musculus; experiment: Reduction of spleen weight in ip dosed human Bcl2 expressing B6 transgenic BALB/c mouse administered as single dose after 24 hrs; type: functional, organism-based
[14] = test system: Mus musculus; experiment: Reduction of spleen weight in human Bcl2 expressing B6 transgenic BALB/c mouse at 60 umol/kg, ip administered as single dose after 24 hrs relative to control; type: functional; parameters: scale not given: the % may be the effect or the level left
[15] = test system: RS4-11; experiment: Induction of apoptosis in human RS4:11 cells expressing high level of Bcl-2 and Bcl-xL after 24 hrs by annexin V-FITC and propidium iodide staining; type: functional, cell-based
[16] = test system: Mus musculus; experiment: Reduction of spleen weight in human Bcl2 expressing B6 transgenic BALB/c mouse at 60 umol/kg, ip administered as single dose after 24 hrs; type: functional; parameters: scale not given: the % may be the effect or the level left
[17] = test system: Mus musculus; experiment: Toxicity in human PPC1 cells xenografted nude mouse assessed as weight loss at 50 mg/kg, ip administered weekly 3 times; type: organism-based, PPC-1; parameters: dose 50 mg/kg, route intraperitoneal; conditions: in vivo
Outline: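 Nude mice carrying subcutaneous flank xenografts (5×10^6 cells), size-matched at 200 mm³, 6 per group. Dosed intraperitoneally in ethanol:Cremophor EL:saline 10:10:80, three times in week 1, twice in week 2, once in week 3; saline controls. Body weight followed over treatment and reported as average percentage loss.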

[18] = test system: PPC-1; experiment: Antitumor activity against human PPC1 cells xenografted in nude mouse assessed as tumor regression at 50 mg/kg, ip administered 5 times measured on after 2 weeks relative to control; type: functional; conditions: route intraperitoneal
Outline: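 Female 6-week-old nude mice injected s.c. in the flank with 5×10^6 PPC-1 cells in 0.2 ml PBS; size-matched at 200 mm³, 6 per group. Compound given i.p. in ethanol:Cremophor EL:saline 10:10:80 (500 μL), three times in week 1, twice in week 2, once in week 3; controls got saline. Caliper volume (length × width²/2) 2–3 times weekly; T/C% = mean treated volume / mean control volume.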

[19] = test system: Mus musculus; experiment: Toxicity in human Bcl2 expressing B6 transgenic BALB/c mouse up to 120 umol/kg, ip administered as single dose after 24 hrs; type: organism-based; conditions: in vivo
Outline: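 B6 Bcl-2 transgenic Balb/c mice, age- and sex-matched, given one intraperitoneal dose (60 or 120 μmol/kg, also 30 μmol/kg) in ethanol:Cremophor EL:saline 10:10:80, 500 μL; survival and signs of toxicity observed over 24 h before sacrifice.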

[20] = test system: PPC-1; experiment: Antitumor activity against human PPC1 cells xenografted in nude mouse assessed as tumor regression at 50 mg/kg, ip administered weekly 3 times; type: functional, organism-based; parameters: dose 50 mg/kg
Outline: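 Female 6-week-old nude mice given 5×10^6 cells in 0.2 ml PBS subcutaneously in the flank; tumours size-matched at 200 mm³, 6 mice/group. Intraperitoneal injections in ethanol:Cremophor EL:saline 10:10:80 (500 μL), three times week 1, twice week 2, once week 3; controls received saline. Caliper volume (length×width²/2) two to three times weekly; T/C% = mean treated/mean control volume.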

[21] = species: Homo sapiens; experiment: Induction of apoptosis in human CLL after 24 hrs by annexin V-FITC and propidium iodide staining; type: functional
Outline: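 Freshly isolated primary leukaemic cells from CLL patients cultured in RPMI 1640 with 10% FBS and penicillin/streptomycin with various compound concentrations for 1 day. Annexin V-FITC/propidium iodide staining read by flow cytometry; annexin-V-negative, PI-negative cells counted as viable; LD50 derived from dose-response.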

[22] = test system: Mus musculus; experiment: Toxicity in human PPC1 cells xenografted nude mouse assessed as mortality at 50 mg/kg, ip administered weekly 3 times; type: organism-based, PPC-1; parameters: dose 50 mg/kg, route intraperitoneal; conditions: in vivo
Outline: as §2

[23] = test system: BP3; experiment: Induction of apoptosis in human BP3 cells expressing high level of Bfl-1 and Mcl-1 after 24 hrs by annexin V-FITC and propidium iodide staining; type: functional, cell-based
[24] = test system: Mus musculus; experiment: Toxicity in human Bcl2 expressing B6 transgenic BALB/c mouse assessed as weight loss up to 120 umol/kg, ip administered as single dose after 24 hrs; type: organism-based; conditions: in vivo

SMILES	IC50 [1] [nM]	Ki [1] [nM]	IC50 [2] [nM]	Ki [2] [nM]	Kd [3] [nM]	IC50 [4] [nM]	Ki [4] [nM]	Activity [8]	remaining at 40 min [9] [%]	Ki [11] [nM]	Activity [13]	Activity [15]	Activity [16] [%]	Activity [17]	Activity [18] [%]	Activity [20]	LD50 [21] [µM]	Activity [23]	other results
CC1=C(C2=C(C)C(=O)c3c(cc(O)c(O)c3Cc3ccccc3)C2=O)C(=O)c2cc(O)c(O)c(Cc3ccccc3)c2C1=O	290	190	340	230	450	240	160	Active	95	430	Dose-dependent effect								Activity [5]: Non-toxic; Activity [6]: Toxic; Activity [7]: 86%; remaining at 40 min [10]: 91%; IC50 [11]: 650 nM; Activity [12]: Toxic
CC1=C(C2=C(C)C(=O)c3c(cc(O)c(O)c3CCc3ccc(C)cc3)C2=O)C(=O)c2cc(O)c(O)c(CCc3ccc(C)cc3)c2C1=O	3120	2080	3100	2070	2500	2050	1370	Active	86		Dose-dependent effect	Dose-dependent effect	30	5% and 6.8%	33	Active	10	Dose-dependent effect	Activity [14]: 60%; Activity [19]: Non-toxic; Activity [21]: Dose-dependent effect; Activity [22]: Non-toxic; Activity [24]: 5%
CC1=C(C2=C(C)C(=O)c3c(cc(O)c(O)c3C(C)C)C2=O)C(=O)c2cc(O)c(O)c(C(C)C)c2C1=O		250		420			430	Active	77	1470	Dose-dependent effect	Dose-dependent effect	20	9.3%	65	Active	> 30	Dose-dependent effect	
